# From ChEMBL document CHEMBL4184298, “Development of Potent Inhibitors of Receptor Tyrosine Kinases by Ligand-Based Drug Design and Target-Biased Phenotypic Screening” (J Med Chem, 2018)
# The source made the active and inactive calls. No cut-off for these calls is given here.
# Tests used:
# Mus musculus = organism: Mus musculus; assay: (§1) Antiproliferative activity against mouse AXL-positive Breast cancer cells after 5 days by PrestoBlue assay; assay type: functional
# How it was run: (§2)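 Cell proliferation: AXL+ cells were exposed to 8-point half-log dilutions (0.03–100 μM). Viability was read with PrestoBlue reagent on day 5.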
# [1] = target: Vascular endothelial growth factor receptor 2 (Homo sapiens, UniProt P35968); assay: Inhibition of wild-type human partial length VEGFR2 (R787 to P1253 residues) expressed in mammalian expression system using poly [Glu, Try] 4:1 as substrate in presence of [gamma-33P]ATP
# [2] = target: T1, Tyrosine-protein kinase receptor UFO (Homo sapiens, UniProt P30530); assay: Inhibition of wild-type human partial length AXL (R497 to Y821 residues) expressed in bacterial expression system using poly [Glu, Try] 4:1 as substrate in presence of [gamma-33P]ATP
# T1 sequence (P30530 whole entry): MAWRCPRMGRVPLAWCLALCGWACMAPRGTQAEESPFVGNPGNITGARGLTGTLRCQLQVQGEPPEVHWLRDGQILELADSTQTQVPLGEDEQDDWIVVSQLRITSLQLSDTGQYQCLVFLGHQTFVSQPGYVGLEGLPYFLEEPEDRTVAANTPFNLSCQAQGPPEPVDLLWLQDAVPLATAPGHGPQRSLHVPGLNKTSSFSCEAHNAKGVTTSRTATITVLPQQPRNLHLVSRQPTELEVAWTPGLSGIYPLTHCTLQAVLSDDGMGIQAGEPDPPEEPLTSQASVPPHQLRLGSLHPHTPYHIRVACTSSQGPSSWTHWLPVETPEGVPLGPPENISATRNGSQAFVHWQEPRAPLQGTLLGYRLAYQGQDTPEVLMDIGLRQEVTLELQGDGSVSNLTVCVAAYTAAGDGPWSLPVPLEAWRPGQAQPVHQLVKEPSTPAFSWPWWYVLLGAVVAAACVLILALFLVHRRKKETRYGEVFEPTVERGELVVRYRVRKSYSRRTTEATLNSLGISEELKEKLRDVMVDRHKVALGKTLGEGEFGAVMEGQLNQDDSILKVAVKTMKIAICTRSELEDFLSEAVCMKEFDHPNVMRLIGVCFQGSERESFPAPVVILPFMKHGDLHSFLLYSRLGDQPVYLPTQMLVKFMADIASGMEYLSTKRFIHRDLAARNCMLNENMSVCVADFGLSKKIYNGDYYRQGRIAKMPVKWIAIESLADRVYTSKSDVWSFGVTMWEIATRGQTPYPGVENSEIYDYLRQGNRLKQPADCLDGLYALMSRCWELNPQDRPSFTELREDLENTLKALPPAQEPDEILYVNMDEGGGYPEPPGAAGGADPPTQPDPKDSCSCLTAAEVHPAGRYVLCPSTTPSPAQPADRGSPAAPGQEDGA
# [3] = target: Mast/stem cell growth factor receptor Kit (Homo sapiens, UniProt P10721); assay: Inhibition of wild-type human partial length KIT (I571 to D952 residues) expressed in bacterial expression system using poly [Glu, Try] 4:1 as substrate in presence of [gamma-33P]ATP
# How it was run: (§3)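 Radiometric assay on recombinant kinase: ³³P incorporation into the kinase substrate was measured and activity was expressed relative to a DMSO control.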
# [4] = target: T2, Tyrosine-protein kinase Mer (Homo sapiens, UniProt Q12866); assay: Inhibition of wild-type human partial length MER (R557 to L884 residues) expressed in bacterial expression system using poly [Glu, Try] 4:1 as substrate in presence of [gamma-33P]ATP
# T2 sequence (Q12866 whole entry): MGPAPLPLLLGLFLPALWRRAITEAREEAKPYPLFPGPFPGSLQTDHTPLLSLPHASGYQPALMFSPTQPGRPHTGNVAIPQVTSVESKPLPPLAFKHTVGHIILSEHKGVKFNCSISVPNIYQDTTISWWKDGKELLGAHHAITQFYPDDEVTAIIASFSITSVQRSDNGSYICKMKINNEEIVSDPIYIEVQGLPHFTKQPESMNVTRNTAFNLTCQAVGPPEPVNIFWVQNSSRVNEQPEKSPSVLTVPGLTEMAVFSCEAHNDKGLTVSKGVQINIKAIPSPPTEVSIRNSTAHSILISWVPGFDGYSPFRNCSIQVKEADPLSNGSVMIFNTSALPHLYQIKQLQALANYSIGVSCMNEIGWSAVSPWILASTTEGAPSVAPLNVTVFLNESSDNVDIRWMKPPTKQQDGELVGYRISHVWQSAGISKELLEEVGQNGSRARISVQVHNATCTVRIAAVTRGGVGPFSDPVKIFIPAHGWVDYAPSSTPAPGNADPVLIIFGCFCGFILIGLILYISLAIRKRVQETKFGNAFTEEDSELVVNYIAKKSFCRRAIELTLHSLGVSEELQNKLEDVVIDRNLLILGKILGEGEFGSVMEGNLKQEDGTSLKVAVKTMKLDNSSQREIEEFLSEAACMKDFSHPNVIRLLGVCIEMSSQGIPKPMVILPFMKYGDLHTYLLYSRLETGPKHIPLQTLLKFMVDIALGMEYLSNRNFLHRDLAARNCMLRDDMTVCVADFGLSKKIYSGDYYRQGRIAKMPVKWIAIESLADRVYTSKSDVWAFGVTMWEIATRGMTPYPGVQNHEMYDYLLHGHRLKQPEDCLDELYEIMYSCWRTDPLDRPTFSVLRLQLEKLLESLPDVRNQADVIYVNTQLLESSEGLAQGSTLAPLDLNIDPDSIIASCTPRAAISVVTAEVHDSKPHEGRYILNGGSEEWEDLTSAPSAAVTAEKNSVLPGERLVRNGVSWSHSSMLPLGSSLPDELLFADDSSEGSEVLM
# [5] = target: Proto-oncogene tyrosine-protein kinase Src (Homo sapiens, UniProt P12931); assay: Inhibition of wild-type human partial length SRC (L240 to L536 residues) expressed in bacterial expression system using poly [Glu, Try] 4:1 as substrate in presence of [gamma-33P]ATP
# [6] = as §1; assay type: functional; conditions: 120 h; how it was run: as §2
# Aurora kinase B = Aurora kinase B (Homo sapiens, UniProt Q96GD4); assay: Inhibition of wild-type human partial length AURKB (D25 to A303 residues) expressed in mammalian expression system using poly [Glu, Try] 4:1 as substrate in presence of [gamma-33P]ATP; how it was run: as §3
# MOLM-13 = assay: Antiproliferative activity against human MOLM13 cells after 5 days by PrestoBlue assay; assay type: functional, cell-based
# [7] = target: Epidermal growth factor receptor (Homo sapiens, UniProt P00533); assay: Inhibition of wild-type human partial length EGFR (R669 to V1011 residues) expressed in bacterial expression system using poly [Glu, Try] 4:1 as substrate in presence of [gamma-33P]ATP; how it was run: as §3
# [8] = target: Receptor-type tyrosine-protein kinase FLT3 (Homo sapiens, UniProt P36888, ITD); assay: Inhibition of human partial length FLT3 ITD mutant expressed in bacterial expression system using poly [Glu, Try] 4:1 as substrate in presence of [gamma-33P]ATP
# How it was run: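 Recombinant kinase assays were run radiometrically by an outside contract service. Activity was read as 33P incorporation into each kinase's substrate and expressed relative to a DMSO control.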
# Sequence of Proto-oncogene tyrosine-protein kinase Src (P12931 2-536 limits assumed): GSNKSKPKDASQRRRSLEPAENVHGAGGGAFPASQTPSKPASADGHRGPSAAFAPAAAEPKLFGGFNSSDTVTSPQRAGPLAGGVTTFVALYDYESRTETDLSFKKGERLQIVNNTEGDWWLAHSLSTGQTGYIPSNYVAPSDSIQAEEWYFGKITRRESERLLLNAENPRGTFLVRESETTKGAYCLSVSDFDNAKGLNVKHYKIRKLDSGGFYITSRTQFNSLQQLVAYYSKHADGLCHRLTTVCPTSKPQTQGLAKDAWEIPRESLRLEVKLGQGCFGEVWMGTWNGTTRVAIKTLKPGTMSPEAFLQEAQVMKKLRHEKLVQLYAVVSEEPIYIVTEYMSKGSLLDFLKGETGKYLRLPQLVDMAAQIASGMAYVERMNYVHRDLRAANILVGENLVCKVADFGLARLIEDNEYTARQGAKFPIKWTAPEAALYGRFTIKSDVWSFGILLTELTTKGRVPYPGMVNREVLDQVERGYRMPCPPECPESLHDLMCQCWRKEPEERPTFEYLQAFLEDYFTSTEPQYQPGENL
# Sequence of Vascular endothelial growth factor receptor 2 (P35968 whole entry, the tested form may be a part): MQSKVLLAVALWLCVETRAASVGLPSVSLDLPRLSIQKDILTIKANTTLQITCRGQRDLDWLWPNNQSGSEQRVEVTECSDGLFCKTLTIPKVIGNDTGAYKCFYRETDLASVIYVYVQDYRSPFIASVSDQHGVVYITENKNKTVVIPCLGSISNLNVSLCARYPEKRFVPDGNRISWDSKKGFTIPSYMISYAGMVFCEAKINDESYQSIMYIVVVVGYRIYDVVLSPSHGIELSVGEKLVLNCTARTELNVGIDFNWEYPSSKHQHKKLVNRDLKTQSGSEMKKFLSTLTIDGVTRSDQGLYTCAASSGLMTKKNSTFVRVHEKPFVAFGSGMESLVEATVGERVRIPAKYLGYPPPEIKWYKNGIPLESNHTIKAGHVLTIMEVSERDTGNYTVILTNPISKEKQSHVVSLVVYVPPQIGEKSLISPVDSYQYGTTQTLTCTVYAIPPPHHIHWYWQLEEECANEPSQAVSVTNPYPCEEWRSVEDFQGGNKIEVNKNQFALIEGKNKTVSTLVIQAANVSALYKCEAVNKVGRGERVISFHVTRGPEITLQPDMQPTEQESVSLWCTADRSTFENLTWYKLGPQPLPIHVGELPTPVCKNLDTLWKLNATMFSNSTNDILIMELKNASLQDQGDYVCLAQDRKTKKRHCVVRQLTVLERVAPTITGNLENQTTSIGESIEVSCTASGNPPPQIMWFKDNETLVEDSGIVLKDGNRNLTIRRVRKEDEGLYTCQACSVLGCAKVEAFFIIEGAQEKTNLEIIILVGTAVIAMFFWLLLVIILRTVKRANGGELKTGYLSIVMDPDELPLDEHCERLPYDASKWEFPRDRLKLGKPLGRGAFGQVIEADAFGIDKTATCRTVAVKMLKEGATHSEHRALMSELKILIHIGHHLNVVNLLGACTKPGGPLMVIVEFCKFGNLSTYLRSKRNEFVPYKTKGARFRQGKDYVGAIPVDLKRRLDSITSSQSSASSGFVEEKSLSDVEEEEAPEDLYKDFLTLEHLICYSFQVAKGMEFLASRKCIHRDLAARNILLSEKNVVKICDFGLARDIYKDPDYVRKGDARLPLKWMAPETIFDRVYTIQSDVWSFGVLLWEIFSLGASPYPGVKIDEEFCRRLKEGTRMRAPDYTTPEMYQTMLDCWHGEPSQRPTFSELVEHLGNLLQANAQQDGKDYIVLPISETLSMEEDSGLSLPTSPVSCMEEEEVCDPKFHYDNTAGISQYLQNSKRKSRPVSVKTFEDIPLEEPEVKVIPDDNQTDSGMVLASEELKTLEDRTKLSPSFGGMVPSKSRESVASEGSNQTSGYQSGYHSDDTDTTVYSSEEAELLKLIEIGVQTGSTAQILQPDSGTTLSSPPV
# Sequence of Mast/stem cell growth factor receptor Kit (P10721 whole entry, the tested form may be a part): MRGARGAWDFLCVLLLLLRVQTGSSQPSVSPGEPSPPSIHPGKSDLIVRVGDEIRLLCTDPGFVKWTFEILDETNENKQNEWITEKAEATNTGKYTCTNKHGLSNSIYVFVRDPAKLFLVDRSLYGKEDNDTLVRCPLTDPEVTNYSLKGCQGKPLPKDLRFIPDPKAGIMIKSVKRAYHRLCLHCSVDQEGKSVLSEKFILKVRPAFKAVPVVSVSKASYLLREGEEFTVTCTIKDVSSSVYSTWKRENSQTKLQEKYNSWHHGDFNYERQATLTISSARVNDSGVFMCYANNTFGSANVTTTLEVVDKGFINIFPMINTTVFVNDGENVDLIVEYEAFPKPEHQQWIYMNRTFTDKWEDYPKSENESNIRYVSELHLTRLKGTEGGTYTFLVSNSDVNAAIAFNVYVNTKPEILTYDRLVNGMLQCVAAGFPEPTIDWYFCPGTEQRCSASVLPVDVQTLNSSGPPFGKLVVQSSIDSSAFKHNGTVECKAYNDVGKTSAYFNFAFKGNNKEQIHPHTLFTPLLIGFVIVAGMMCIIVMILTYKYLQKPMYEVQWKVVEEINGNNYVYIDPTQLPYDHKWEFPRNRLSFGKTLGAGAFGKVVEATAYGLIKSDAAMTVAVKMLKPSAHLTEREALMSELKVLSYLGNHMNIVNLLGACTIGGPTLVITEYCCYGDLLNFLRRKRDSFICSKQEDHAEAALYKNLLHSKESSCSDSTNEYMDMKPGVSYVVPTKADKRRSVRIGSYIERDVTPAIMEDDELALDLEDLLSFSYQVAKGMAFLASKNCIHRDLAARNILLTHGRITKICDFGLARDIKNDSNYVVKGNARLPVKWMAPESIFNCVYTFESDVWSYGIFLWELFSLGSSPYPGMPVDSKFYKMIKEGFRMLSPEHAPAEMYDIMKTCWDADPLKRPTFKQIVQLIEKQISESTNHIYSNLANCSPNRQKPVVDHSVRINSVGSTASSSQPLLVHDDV
# Sequence of Aurora kinase B (Q96GD4 whole entry, the tested form may be a part): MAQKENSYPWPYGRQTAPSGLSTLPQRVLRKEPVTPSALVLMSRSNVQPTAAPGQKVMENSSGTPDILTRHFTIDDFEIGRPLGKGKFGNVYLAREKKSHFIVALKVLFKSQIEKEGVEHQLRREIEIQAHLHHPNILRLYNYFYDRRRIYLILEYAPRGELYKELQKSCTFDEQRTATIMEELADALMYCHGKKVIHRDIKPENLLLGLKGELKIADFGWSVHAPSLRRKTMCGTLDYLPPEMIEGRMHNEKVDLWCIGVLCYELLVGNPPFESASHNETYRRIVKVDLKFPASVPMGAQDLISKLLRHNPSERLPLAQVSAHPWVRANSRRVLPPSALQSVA
# Sequence of Epidermal growth factor receptor (P00533 whole entry, the tested form may be a part): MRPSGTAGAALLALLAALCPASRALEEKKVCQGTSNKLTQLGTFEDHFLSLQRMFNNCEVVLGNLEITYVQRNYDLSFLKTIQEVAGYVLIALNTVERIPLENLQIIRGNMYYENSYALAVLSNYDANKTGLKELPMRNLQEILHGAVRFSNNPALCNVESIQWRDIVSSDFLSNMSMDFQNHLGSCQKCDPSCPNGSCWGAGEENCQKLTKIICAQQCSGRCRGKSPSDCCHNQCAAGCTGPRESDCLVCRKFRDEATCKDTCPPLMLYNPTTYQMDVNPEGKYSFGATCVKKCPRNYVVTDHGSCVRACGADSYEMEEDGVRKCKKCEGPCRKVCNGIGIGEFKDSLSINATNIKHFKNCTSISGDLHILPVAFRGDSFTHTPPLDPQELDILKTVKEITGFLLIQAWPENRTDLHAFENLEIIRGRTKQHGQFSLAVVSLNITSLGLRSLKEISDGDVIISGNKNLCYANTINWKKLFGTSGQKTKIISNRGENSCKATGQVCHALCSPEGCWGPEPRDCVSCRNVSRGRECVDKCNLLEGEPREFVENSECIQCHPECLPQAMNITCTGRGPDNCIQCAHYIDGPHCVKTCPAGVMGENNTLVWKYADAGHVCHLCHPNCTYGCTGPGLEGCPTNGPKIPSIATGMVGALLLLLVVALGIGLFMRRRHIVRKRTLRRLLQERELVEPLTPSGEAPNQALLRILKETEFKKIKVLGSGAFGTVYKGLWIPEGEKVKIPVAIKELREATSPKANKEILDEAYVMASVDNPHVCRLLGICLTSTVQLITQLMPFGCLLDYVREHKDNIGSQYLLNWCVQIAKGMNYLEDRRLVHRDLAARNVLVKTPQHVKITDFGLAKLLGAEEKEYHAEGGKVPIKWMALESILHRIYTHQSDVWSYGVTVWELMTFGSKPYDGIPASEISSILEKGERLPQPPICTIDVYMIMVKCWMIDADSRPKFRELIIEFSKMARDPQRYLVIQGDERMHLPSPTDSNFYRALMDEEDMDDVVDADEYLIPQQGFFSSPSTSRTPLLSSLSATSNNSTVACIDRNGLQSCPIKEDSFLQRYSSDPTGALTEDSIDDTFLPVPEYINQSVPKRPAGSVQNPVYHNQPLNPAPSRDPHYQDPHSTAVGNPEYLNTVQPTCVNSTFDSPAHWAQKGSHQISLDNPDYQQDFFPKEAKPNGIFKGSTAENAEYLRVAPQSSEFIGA
Structure (SMILES),Activity (Mus musculus),IC50 [1] [nM],IC50 [2] [nM],IC50 [3] [nM],IC50 [4] [nM],IC50 [5] [nM],EC50 [6] [nM],IC50 (Aurora kinase B) [nM],Activity (MOLM-13),IC50 [7] [nM],IC50 [8] [nM]
CCN1CCN(c2ccc(-c3nn(Cc4cn(Cc5ccccc5)nn4)c4nc(NC)ncc34)cn2)CC1,inactive,7700,> 10000,> 10000,> 10000,> 10000,–,–,–,–,–
CNc1ncc2c(-c3ccc(N4CCN(C)CC4)nc3)nn(Cc3cn(Cc4ccccc4)nn3)c2n1,inactive,7600,380,> 10000,2000,8300,–,–,–,–,–
CNc1ncc2c(-c3ccc(N4CCN(C(=O)C(C)(C)C)CC4)nc3)nn(Cc3cn(Cc4ccccc4)nn3)c2n1,inactive,> 10000,760,> 10000,5400,> 10000,–,–,–,–,–
CNc1ncc2c(-c3ccc(N4CCNCC4)nc3)nn(CC3CCCC3)c2n1,–,690,120,1100,640,1100,830,–,–,–,–
CNc1ncc2c(-c3ccc(N4CCN(C)CC4)nc3)nn(CC3CCCC3)c2n1,–,400,70,360,480,800,–,170,Active,> 10000,30
CNc1ncc2c(-c3ccc(N4CCNCC4)nc3)nn(Cc3cn(-c4ccsc4C(=O)OC)nn3)c2n1,Active,> 10000,780,> 10000,8900,> 10000,–,–,–,–,–
CNc1ncc2c(-c3ccc(N4CCNCC4)nc3)nn(CC3OCCO3)c2n1,–,4500,530,7500,6200,890,≤ 10000,–,–,–,–
CNc1ncc2c(-c3ccc(OC)cc3)nn(CC3OCCO3)c2n1,–,7500,1300,> 10000,8700,7200,≤ 10000,–,–,–,–
Nc1nc(Nc2ccc3c(c2)CC[C@@H](N2CCCC2)CC3)nn1-c1cc2c(nn1)-c1ccccc1CCC2 [BEMCENTINIB],–,–,–,1000,–,–,–,100,Active,3900,6
CNc1ncc2c(-c3ccc(N4CCNCC4)cc3)nn(Cc3cn(Cc4ccccc4)nn3)c2n1,inactive,> 10000,> 10000,> 10000,> 10000,> 10000,–,–,–,–,–
CCN1CCN(c2ccc(-c3nn(CC4CCCC4)c4nc(NC)ncc34)cn2)CC1,–,1900,260,1800,2500,3600,–,–,–,–,–
CNc1ncc2c(-c3ccc(N4CCN(C(=O)C(C)(C)C)CC4)nc3)nn(CC3CCCC3)c2n1,–,> 10000,7200,> 10000,> 10000,> 10000,–,–,–,–,–
